Compound activity deposited in PubChem BioAssay by several laboratories.
Sampled rows, rich in hits. Any-hit rate of the full collection: about 2.9%.
mABHD4 FP: inhibitors of mouse ABHD4 | AID 720543 | inhibition, % at 8.92 µM | purified mABHD4, FP-Rh probe fluorescence polarization | 370,000 tested, 0.54% active;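 active means inhibition exceeding the mean over every tested compound plus 3 SD, cut at about 30% in these data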
Target sequence (Q8VD66 whole entry, looked up): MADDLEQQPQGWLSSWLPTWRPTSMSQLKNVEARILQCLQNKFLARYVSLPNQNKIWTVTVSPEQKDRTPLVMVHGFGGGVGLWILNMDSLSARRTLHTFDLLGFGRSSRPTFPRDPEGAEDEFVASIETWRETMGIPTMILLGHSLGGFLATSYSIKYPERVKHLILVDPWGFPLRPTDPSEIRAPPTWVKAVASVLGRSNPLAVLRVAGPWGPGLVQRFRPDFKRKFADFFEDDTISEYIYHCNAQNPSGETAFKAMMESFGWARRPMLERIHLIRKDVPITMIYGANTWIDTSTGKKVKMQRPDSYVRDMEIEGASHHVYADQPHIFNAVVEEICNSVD
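System: mouse ABHD4 enzyme, wild type / Medium: HEPES pH 7.0, NaCl, Pluronic buffer / Reagent: FP-Rh activity-based fluorescent probe / Control set: S159A mutant high control, sample median low control / Detection: fluorescence polarization with parallel and perpendicular emission, 525/598 nm / Schedule: 45 min + 60 min at 25 °C / Compound dosing: 8.92 µM, single dose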
SIAE inh: inhibitors of human sialic acid acetylesterase SIAE. Q9HAT2. SIAE FP-Rh probe binding, fluorescence polarization. inhibition, % at 9.66 µM. 370,000 tested, 0.69% active;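 active means inhibition above a cutoff: mean of compounds within the control limits plus 3 SD of those, cut at about 17% in these data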
PRMT1 inh: PRMT1 (human) inhibition, primary screen; inhibition, % at 2.79 µM; 370,000 tested, 1.3% active; AID 652257; Q99873; recombinant PRMT1, activity-based probe fluorescence polarization;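 active means inhibition above about 21% made by adding two undisclosed values, limit read from the data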
TCR-CD3 inh: human TCR-CD3 binding inhibition | TAMRA-labeled TCR probe fluorescence, biochemical | inhibition, % at 9.4 µM | 360,000 tested, 0.37% active | AID 651800; in the data active means inhibition above about 19%;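 further: recombinant mutant TCR 2C K166C tagged with TAMRA read by polarization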
HTRA1 inhibitor: inhibitors of human serine peptidase HTRA1; inhibition, % at 5.96 µM; Q92743; recombinant HTRA1, FP-rhodamine activity-based probe, fluorescence polarization; 340,000 tested, 0.5% active; AID 504803; in the data active means inhibition above about 36%
ATG4B inhibitor: blocks human ATG4B protease cleavage of LC3 substrate; ATG4B cleavage of LC3-PLA2, NBD-HPC fluorescence, 1 h; inhibition, % at 8.33 µM; 340,000 tested, 0.51% active; AID 504462; in the data active means inhibition above about 40%
Target sequence (Q9Y4P1 whole entry, looked up): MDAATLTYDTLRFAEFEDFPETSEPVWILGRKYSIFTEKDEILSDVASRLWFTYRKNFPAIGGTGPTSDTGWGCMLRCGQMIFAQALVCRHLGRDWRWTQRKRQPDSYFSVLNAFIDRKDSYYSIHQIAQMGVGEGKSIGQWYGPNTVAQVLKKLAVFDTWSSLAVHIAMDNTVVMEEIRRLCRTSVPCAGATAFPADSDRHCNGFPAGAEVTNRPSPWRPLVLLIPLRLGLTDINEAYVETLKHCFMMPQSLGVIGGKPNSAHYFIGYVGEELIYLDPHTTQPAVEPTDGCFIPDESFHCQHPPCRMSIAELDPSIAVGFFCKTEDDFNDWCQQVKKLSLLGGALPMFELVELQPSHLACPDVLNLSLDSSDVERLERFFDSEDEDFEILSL
HTRA1 inh conf: confirmation of human HTRA1 inhibitors | shares compounds with HTRA1 inhibitor | recombinant HTRA1, FP-rhodamine activity-based probe, fluorescence polarization | inhibition, % at 5.96 µM | 1,600 tested, 66% active | AID 540248;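 active means mean inhibition over three repeats above a set limit taken from the earlier primary screen, cut at about 37% in these data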;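 further: inhibitors block probe binding so polarization drops and inhibition rises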
Of the large screens only hits and unclear results are named; the others gave an inactive call (follow-up assays come after a bar, where shown).

Cc1cc(C)c2c(c1)NC(C(=O)O)C1CC=CC21 (centres undefined)	mABHD4 FP 56, SIAE inh 20, PRMT1 inh 32, TCR-CD3 inh 29, HTRA1 inhibitor 74 | HTRA1 inh conf 70
CC(C)C(=O)NC(c1ccccc1)c1cc([N+](=O)[O-])c2cccnc2c1O (centres undefined)	HTRA1 inhibitor 39 | HTRA1 inh conf 46
O=C(Oc1ccc(OC(=O)c2ccco2)c(S(=O)(=O)c2ccc(Br)cc2)c1)c1ccco1	HTRA1 inhibitor 42 (no result: mABHD4 FP, SIAE inh, PRMT1 inh, TCR-CD3 inh) | HTRA1 inh conf 51
CCN(CC)S(=O)(=O)c1ccc(N2CCOCC2)c(NC(=O)COc2ccccc2)c1	none
Cc1nc(SCc2ccc(O)c([N+](=O)[O-])c2)n[nH]1	none
COc1ccc([C@H]2OC(=O)C[C@@H]2C(=O)N2CCN(c3ccccc3F)CC2)cc1OC	none (no result: TCR-CD3 inh, HTRA1 inhibitor, ATG4B inhibitor)
C=CCN1C(=O)[C@@H](CC(=O)N2CCCCC2)[C@]2(C(=O)OCC)CCCCC/C=C/12	none (no result: TCR-CD3 inh, HTRA1 inhibitor, ATG4B inhibitor)
CCc1cc(=O)oc2cc(C)cc(OC(=O)c3ccco3)c12	HTRA1 inhibitor 48 | HTRA1 inh conf inactive
COC(=O)CCC(=O)OC1(C)C(=O)C2=CN(CC3CC3)C(c3ccc(OC)cc3)=CC2=C(Br)C1=O (centres undefined)	HTRA1 inhibitor 50 (no result: mABHD4 FP, SIAE inh, PRMT1 inh, TCR-CD3 inh) | HTRA1 inh conf 46
CCOC(=O)C1CCCN(S(=O)(=O)c2ccc3c(c2)NC(=O)CO3)C1 (centres undefined)	none
COc1ccc2c(c1)-c1c(ssc1=S)C(C)(C)N2	HTRA1 inhibitor 38 | HTRA1 inh conf 37
Cc1nn(-c2ccccc2)c2sc(C(=O)NCc3ccc(F)cc3)cc12	none (no result: TCR-CD3 inh, HTRA1 inhibitor, ATG4B inhibitor)
CC(=O)NC(c1ccccc1)c1cc([N+](=O)[O-])c2cccnc2c1O (centres undefined)	HTRA1 inhibitor 53 | HTRA1 inh conf 69
CN1CCCCC(NC(=O)c2ccc(C#N)cc2)C1=O (centres undefined)	none (no result: HTRA1 inhibitor, ATG4B inhibitor)
CN(Cc1ccccc1)C(=O)OCc1cn(Cc2cccc(F)c2F)nn1	none (no result: TCR-CD3 inh, HTRA1 inhibitor, ATG4B inhibitor)
O=C(CNC(=O)c1cccs1)c1ccc([N+](=O)[O-])cc1	none
O=C(Nc1nnc(-c2cccs2)s1)C1CC1	none
COC(=O)CNC(=O)[C@H](Cc1ccccc1)NC1(C(=O)NCCc2c[nH]c3ccccc23)CCCCC1	none (no result: TCR-CD3 inh, HTRA1 inhibitor, ATG4B inhibitor)
COC(=O)[C@H]1C[C@@]2(c3ccccc3)c3ccccc3N(S(=O)(=O)c3ccccc3)[C@H]2N1	none (no result: TCR-CD3 inh, HTRA1 inhibitor, ATG4B inhibitor)
Nc1sc2c(c1C(=O)NC1CC1)CCCC2	HTRA1 inhibitor 47 | HTRA1 inh conf inactive
O=S(=O)(c1cccnc1)N1CCn2cccc2C1c1ccccc1F (centres undefined)	HTRA1 inhibitor 77 | HTRA1 inh conf inactive
Cc1cccc(OCC(=O)NC(=S)N2CCCc3ccccc32)c1	HTRA1 inhibitor 48 | HTRA1 inh conf inactive
CN1CCCCC(NC(=O)c2cccc([N+](=O)[O-])c2)C1=O (centres undefined)	none (no result: HTRA1 inhibitor, ATG4B inhibitor)
Cc1ccc(Cc2nnc(SCC(=O)Nc3ccccc3Cl)[nH]c2=O)cc1	none
COC(=O)C1=C(C(=O)OC)SC(=C2C(=S)C(C)(C)N(C(=O)C3CC3)c3ccccc32)S1	HTRA1 inhibitor 45 | HTRA1 inh conf 52
O=C(Cn1cnc2c(cnn2-c2ccc(F)cc2)c1=O)NCc1ccco1	none
COC(=O)[C@]12C[C@H](CC(=O)NCc3ccc(C)o3)C(=O)N(Cc3ccco3)C1=C[C@H](COCc1ccccc1)O[C@@H]2C	none (no result: TCR-CD3 inh, HTRA1 inhibitor, ATG4B inhibitor)
O=C(C[n+]1ccc(CCSc2ccc(F)cc2)cc1)c1ccccc1	HTRA1 inhibitor 37 (no result: mABHD4 FP, SIAE inh, PRMT1 inh, TCR-CD3 inh) | HTRA1 inh conf 60
CCCCNC(=O)c1cc(-c2ccccc2)sc1N	none (no result: HTRA1 inhibitor, ATG4B inhibitor)
Cc1ccc(/C=N\NC(=O)CN2CCN(S(=O)(=O)c3ccc(Br)cc3)CC2)s1	none (no result: TCR-CD3 inh, HTRA1 inhibitor, ATG4B inhibitor)
Cc1ccccc1C1C(C#N)=C2N=C(N)c3c(sc4c3CCCCC4)N2C2=C1C(=O)CCC2 (centres undefined)	HTRA1 inhibitor 50 (no result: mABHD4 FP, SIAE inh, PRMT1 inh, TCR-CD3 inh) | HTRA1 inh conf inactive
c1ccc2[nH]c(COCc3nc4ccccc4[nH]3)nc2c1	none (no result: TCR-CD3 inh, HTRA1 inhibitor, ATG4B inhibitor)
O=C(/C=C/c1ccco1)Nc1ccccc1C(=O)O	none (no result: HTRA1 inhibitor)
O=C(/C=C/c1ccccc1Cl)c1ccccc(=O)c1O	HTRA1 inhibitor 44 | HTRA1 inh conf 46
Cc1ccc(C(=O)CSc2ncn[nH]2)cc1	none
COC(=O)CCC(=O)OC1(C)C(=O)C2=CN(Cc3ccccc3)C(c3ccc(OC)cc3)=CC2=C(Br)C1=O (centres undefined)	HTRA1 inhibitor 60 | HTRA1 inh conf 63
CC(C)N=C(N)N=C(N)Nc1ccc(Cl)cc1	none
COC(=O)c1ccccc1NC1=C/C(=N\S(=O)(=O)c2cccs2)c2ccccc2C1=O	none
COc1cccc2c(N/N=C/c3ccc(O)c(O)c3)cc(C)nc12	HTRA1 inhibitor 47 | HTRA1 inh conf 77
COc1ccc(S[C@]2(C(=O)N3CCN(C(C)=O)CC3)CC(=O)N(C(=O)CCc3ccccc3)[C@@H]2c2ccc(OC)cc2)cc1	none (no result: TCR-CD3 inh, HTRA1 inhibitor, ATG4B inhibitor)
Cc1ccc(/C=C/C(=O)c2ccccc(=O)c2O)c(C)c1	HTRA1 inhibitor 53 | HTRA1 inh conf 45
O=C(CCc1ccccc1)NC(c1cccs1)c1cc(Cl)c2cccnc2c1O (centres undefined)	HTRA1 inhibitor 49 | HTRA1 inh conf 54
O=C(/C=C/c1ccc(O)c(O)c1)OCCc1ccccc1	HTRA1 inhibitor 64 | HTRA1 inh conf 71
CCCC(=O)NC(c1cccs1)c1cc([N+](=O)[O-])c2cccnc2c1O (centres undefined)	HTRA1 inhibitor 36 | HTRA1 inh conf 51
CC(C)(C)N1Cc2nnn(CC3CCCCC3)c2-c2cc(F)ccc2S1(=O)=O	none (no result: TCR-CD3 inh, HTRA1 inhibitor, ATG4B inhibitor)
CCOc1ccc2c(ccc(/C=C/c3cc(C)c4cccnc4c3O)[n+]2C)c1	HTRA1 inhibitor 64 (no result: mABHD4 FP, SIAE inh, PRMT1 inh, TCR-CD3 inh) | HTRA1 inh conf 90
COC(=O)CCC(=O)OC1(C)C(=O)C2=CN(CCCOC(C)C)C(c3ccc(OC)cc3)=CC2=C(Br)C1=O (centres undefined)	HTRA1 inhibitor 39 (no result: mABHD4 FP, SIAE inh, PRMT1 inh, TCR-CD3 inh) | HTRA1 inh conf 50
COC(=O)[C@@]12CCCCC=C1N(CCc1ccc(Cl)cc1)C(=O)[C@H]2CC(=O)NCC12CC3CC(CC(C3)C1)C2	none (no result: TCR-CD3 inh, HTRA1 inhibitor, ATG4B inhibitor)
COC(=O)CCC(=O)OC1(C)C(=O)C2=CN(c3ccccc3)C(c3ccc(OC)cc3)=CC2=C(Br)C1=O (centres undefined)	HTRA1 inhibitor 47 | HTRA1 inh conf 48
